Screens: PubChem, The Scripps Research Institute Molecular Screening Center
rCAG binder: molecules binding r(CAG) RNA repeats | r(CAG) RNA repeat, TO-PRO-1 dye displacement fluorescence | inhibition, % at 3 µM | 1.3% of 370,000 active | AID 651821;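 active = inhibition above the plate cutoff, the mean of all test compounds on that plate plus 3 SD, cut at about 35% in these data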;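 note: 0% = DMSO alone and 100% = 100 µM mitoxantrone as full dye displacement; higher means more dye released from RNA so lower well fluorescence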
TAAR1 antagonist: antagonists of human TAAR1; Q96RJ0; inhibition, % at 3 µM; AID 624466; 1.5% of 360,000 active; CHO RD-HGA16 TAAR1, Fluo-8 calcium fluorescence, antagonist;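 active = inhibition above a per-plate cutoff, the mean inhibition of test compounds on that plate plus 3 SD, cut at about 49% in these data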;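 note: 0% = DMSO plus EC80 beta-PEA response and 100% = DMSO alone without agonist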
Target sequence (Q96RJ0 whole entry, looked up): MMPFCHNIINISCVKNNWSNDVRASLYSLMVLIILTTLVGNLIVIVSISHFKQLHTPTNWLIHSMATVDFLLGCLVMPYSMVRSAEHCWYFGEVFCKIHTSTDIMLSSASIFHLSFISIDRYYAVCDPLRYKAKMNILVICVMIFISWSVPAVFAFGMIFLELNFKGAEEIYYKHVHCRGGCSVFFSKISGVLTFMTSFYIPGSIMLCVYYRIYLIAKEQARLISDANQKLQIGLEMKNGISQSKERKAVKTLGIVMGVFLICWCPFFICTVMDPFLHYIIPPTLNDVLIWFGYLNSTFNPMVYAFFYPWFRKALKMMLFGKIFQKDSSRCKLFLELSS
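System: CHO RD-HGA16 cells bearing hTAAR1. Reagent: EC80 β-phenethylamine stimulus. Schedule: seeding 17-24 h prior, 75-min 37 °C, 30-min RT dye loading. Signal: Fluo-8 intracellular calcium dye fluorescence, real-time kinetic reads. Read-out: % inhibition from peak post-agonist over basal fluorescence ratio. Benchmarks: vehicle wells and EC80 agonist wells. Replicates: n of 1.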
NS3 helicase inh: inhibitors of Hepatitis C virus NS3 helicase | NS3 helicase DNA unwinding, Cy5 molecular beacon fluorescence | inhibition, % at 10.9 µM | 0.56% of 290,000 active;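 active = inhibition above the mean of all tested compounds plus 3 SD, set per campaign, cut at about 35% in these data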;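 note: 0% = DMSO wells and 100% = thioflavine S control wells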
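test system = hepatitis C virus NS3 helicase domain fragment enzyme | reagent = annealed dual-labelled DNA beacon duplex, ATP-started | times = 1 h at 25 °C | detection = Cy5 fluorescence, 0 and 60 min reads | read-out basis = percent inhibition from t60/t0 fluorescence ratio | control set = DMSO and thioflavine S | replication = one well per compound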
TAAR1 ag: agonists of human TAAR1; CHO RD-HGA16 TAAR1, Fluo-8 calcium fluorescence; vehicle wells 0%, saturating PEA agonist 100%; activation, % at 3 µM; 0.99% of 360,000 active; AID 624467;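 active = activation above the mean activation of all test compounds in the run plus 3 SD, cut at about 38% in these data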
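test system = CHO RD-HGA16 cells carrying human TAAR1 plus Gα16 | schedule = 17-24 h seeding, 75 min 37 °C dye, 30 min RT | compound dosing = 3 µM single concentration | control set = DMSO and PEA EC100 | replicates = n 1 | signal = Fluo-8 fluorescence, 5 s baseline then 140 s kinetic read | measure = percent activation vs PEA EC100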
HCV core dimer: blocks dimerization of HCV core protein | TR-FRET GST/Flag-core106 dimerization, 1536-well | inhibition, % at 5 µM | 0.33% of 300,000 active;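 active = inhibition above the mean of all tested compounds plus 3 SD, set per screening campaign, cut at about 45% in these data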
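Assay system: Tagged HCV core106 pair (GST and Flag) | Buffer or medium: KF-containing HEPES buffer, pH 7.45, DTT, CHAPS, BSA | Also added: Eu donor and XL665 acceptor anti-tag antibodies | Dosing: One concentration, 5 µM, in 0.5% DMSO | Timing: 4 h at 22.5 °C | Technique: TR-FRET 671 and 617 nm emission | Repeats: Singlicate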
* hit, by the source's call; x = not tested or not shown. Only some compounds are listed: those with a hit (about 3.7% of all), similar ones and a draw of the others.

SMILES | rCAG binder | TAAR1 antagonist | NS3 helicase inh | TAAR1 ag | HCV core dimer
Cc1ccc(SC(C)C(=O)Nc2ccc(S(=O)(=O)N3CCOCC3)cc2)cc1 (stereo not drawn) | 2 | 22 | -10 | 39* | -6
O=C(/C=C/c1cccs1)NC(=S)NNC(=O)Cc1cccs1 | 6 | 26 | 2 | 67* | 4
CCOC(=O)CN1C(=O)S/C(=C/c2ccc(N3CCCCC3)o2)C1=O | -15 | 29 | 7 | 29 | -7
COC(=O)C1=C(C)N(Cc2ccccc2C(F)(F)F)C(=NCc2ccccc2)NC1c1cccc(C(F)(F)F)c1 (stereo not drawn) | 1 | -28 | x | 6 | x
O=C(Cn1cnc2scc(-c3ccccc3)c2c1=O)NCc1ccco1 | 14 | 20 | 16 | 4 | 56*
CCCN(CCC)S(=O)(=O)c1ccc(C(=O)N2CCC(=O)c3ccccc32)cc1 | -3 | 60* | 2 | 7 | 7
CCc1cc2c(nc1CC)CCCN2S(=O)(=O)c1ccc(OC)cc1 | 2 | -24 | x | 1 | x
O=C1OC[C@@H]2CCCN2C(=O)[C@@H](CC(=O)N(CCO)Cc2ccccc2)C/C=C\C[C@@H]1Cc1ccc(F)cc1 | -11 | 54* | x | 26 | x
Cc1cccc(-c2cccc3c4c([nH]c23)[C@@H]2C[C@H](N(C)C(=O)c3ccco3)[C@H]([C@H](C)O)C(=O)N2CC4)c1 | 10 | x | x | x | x
CCOc1cc(N2CCOCC2)c(OCC)cc1NC(=O)c1cc(-c2ccco2)nc2ccccc12 | 0 | 71* | 10 | 15 | -2
CC(=O)Nc1ccc2c(COC(=O)CC3Sc4ccccc4NC3=O)cc(=O)oc2c1 (stereo not drawn) | 10 | 21 | 20 | 6 | 22
Oc1cccc(/C=N/NC(=S)Nc2cccnc2)c1O | 21 | -7 | 31 | 5 | -12
CCOc1ccc(S(=O)(=O)Nc2ccccc2C(=O)NCc2ccco2)cc1 | 21 | 16 | 4 | 3 | 14
C#CCOC(=O)CCCNc1ccc([N+](=O)[O-])cc1[N+](=O)[O-] | 11 | -6 | 7 | 1 | 48*
CCOC(=O)C1=C(COC(=O)/C=C/c2ccc(OCC)c(OC)c2)NC(=O)NC1C (stereo not drawn) | -9 | 10 | x | 3 | -3
O=C(C1CCN(c2ncnc3c2nc2n3CCCCC2)CC1)N1CCN(c2cccc(Cl)c2)CC1 | -1 | 63* | -36 | 9 | -1
C[C@H]1C2CC(OC(=O)Nc3ccc4c(c3)OCO4)C(C2)[C@H]2CCCCN21 (stereo partly drawn) | 0 | x | x | x | x
C=CCNc1nc2ccccc2nc1NS(=O)(=O)c1ccc(OC)cc1 | 13 | -4 | 11 | -2 | -7
N#CC(=C=[N-])C1=C(C#N)C(c2ccccc2F)C([n+]2ccccc2)C(O)(C2CC2)N1 (stereo not drawn) | 3 | 12 | 1 | 1 | 52*
Cc1csc(NC(=O)c2c(-c3ccccc3)noc2C)n1 | -3 | -7 | -6 | -1 | 4
CNC(=O)c1ccc(NC(=O)c2ccc3c(=O)n4c(nc3c2)CCC4)cc1 | 13 | 53* | x | 13 | x
Cc1cc(=O)oc2ccc(OCC(=O)N(Cc3ccc(F)cc3)Cc3ccco3)cc12 | -5 | 70* | 10 | 12 | 4
O=C(NC1CCCCN(Cc2cccc(F)c2)C1=O)c1ccc(F)cc1 (stereo not drawn) | 3 | x | x | x | x
COC(=O)C1=C(C)N(C)C(=NCc2ccc(OC)cc2)NC1c1ccccc1 (stereo not drawn) | 7 | -11 | x | 1 | x
Cc1ccc(NS(=O)(=O)c2ccc(C(=O)OCC(=O)N3CCCCC3)cc2)cc1 | 4 | 41 | x | 41* | x
SMILES | rCAG binder | TAAR1 antagonist | NS3 helicase inh | TAAR1 ag | HCV core dimer
CS(=O)(=O)c1ccc(Nc2nc(C(N)Cc3ccc(F)cc3)cs2)cc1 (stereo not drawn) | 4 | -3 | x | 8 | x
COC(=O)c1ccc(Cn2ccc3ccc(-c4ccc5ccn(C(=O)C6CCCCC6)c5c4)cc32)cc1 | 19 | x | x | x | x
CCOC(=O)c1cc(-c2ccco2)nc2c1c(C)nn2-c1ccccc1 | 19 | 4 | 31 | 2 | 59*
Cc1ccc(NC(=O)Nc2ccc3c(c2)[C@]2(CC(=O)N(CC(C)C)C2c2ccccc2)C(=O)N3C)cc1Cl (stereo partly drawn) | 8 | x | x | x | x
CCOC(=O)N1CCN(C(=O)C[C@H]2C(=O)N(Cc3ccc(OC)cc3)C3=CCCCC[C@@]32C(=O)OC)CC1 | 0 | x | x | x | x
Cc1ccccc1C(=O)N1CCN(c2ccc(NC(=S)NC(=O)c3ccco3)cc2)CC1 | -1 | 62* | 0 | 11 | 15
O=C(NCc1ccc(C(=O)NCC2CCCO2)cc1)c1cccc(Br)c1 (stereo not drawn) | -1 | x | x | x | x
O=C1NC[C@@H](CCCCN2C[C@H](Cc3ccc(O)cc3)N(CC3CCCCC3)C(=O)C2=O)N(CCC2CCCCC2)C1=O | 4 | -4 | x | 43* | x
Cc1[nH]c(=O)nc(SCc2cccc(Cl)c2)c1C#N | 26 | -55 | 7 | -3 | -4
Nc1ccccc1SC1CC(=O)N(c2ccc(Cl)c(Cl)c2)C1=O (stereo not drawn) | 5 | 59* | 2 | 19 | 16
O=C(OCCOc1ccc(Cl)cc1)c1cc(S(=O)(=O)N2CCCCC2)ccc1N1CCOCC1 | 4 | 32 | x | 0 | x
COc1ccccc1N1CCN(C(=O)C2CCCN(S(=O)(=O)c3ccc4c(c3)CCCN4C(C)=O)C2)CC1 (stereo not drawn) | -4 | 68* | 4 | 15 | 1
CN(Cc1ccccc1)C(=O)OCc1cn(Cc2ccc(Cl)cc2)nn1 | 5 | x | x | x | x
COc1cccc(OC)c1OCc1cc(C2C3CCCC=C3C(C#N)=C(N)C2(C#N)C#N)c(C)cc1C (stereo not drawn) | 19 | 4 | 34 | 4 | 56*
COc1ccc(-c2cc(C(=O)N(C)Cc3nc4ccccc4c(=O)[nH]3)c3ccccc3n2)cc1OC | 10 | 59* | x | 11 | x
COc1ccc(NC(=O)N(Cc2cc3ccc(OC)cc3[nH]c2=O)CC2CCCO2)cc1 (stereo not drawn) | -5 | 10 | 0 | 15 | 7
O=C(Cc1cccc2ccccc12)N1CCN(c2ncccn2)CC1 | 0 | -14 | 3 | 5 | 2
O=C(N/N=C/c1ccccn1)c1cc(-c2ccc3ccccc3c2)n[nH]1 | 15 | 71* | -3 | 20 | 6
COC(=O)c1cc2c(c3c4cc(F)ccc4n(S(=O)(=O)c4ccc(C)cc4)c13)C(=O)N(c1ccc(OC)cc1)C2 | 15 | -22 | x | -1 | x
CC(C)(C)CC(C)(C)NCC(O)COc1c(F)cc(Br)cc1F (stereo not drawn) | 7 | 4 | -21 | 47* | -5
CC(C)(C)c1ccc(C(=O)Nc2cccc(-n3cnnn3)c2)cc1 | 2 | 58* | 16 | 6 | 12
Cc1ccc(S(=O)(=O)NNC(=O)c2cc3cc4ccccc4nc3s2)cc1 | 36* | 16 | 23 | 2 | 7
COc1ccc(C(C(=O)NCc2ccccc2)N(Cc2ccco2)C(=O)c2cnccn2)cc1 (stereo not drawn) | -8 | 53* | -1 | 15 | 10
Cc1nc(C)c(-c2ccc(SCC(=O)Nc3cccc(Cl)c3)nn2)s1 | 4 | 52* | -7 | 8 | -3
COc1ccc(C(=O)C2(C(=O)NCc3ccccc3)CC(c3ccccc3C(F)(F)F)=NO2)cc1 (stereo not drawn) | 5 | x | x | x | x
COC(=O)c1cc2c(C)c(C)c3ccccn3c-2c1C(=O)OC | -5 | 63* | -1 | 17 | 27
O=C(CCN1C(=O)/C(=C/c2cccs2)SC1=S)Nc1ccccn1 | 6 | 50* | -2 | 33 | 9
CCOc1cc(CNCc2ccccc2)ccc1OCc1ccc(Cl)cc1 | 3 | 47 | -76 | 48* | 2
